Experimental data from PubChem BioAssay AID2237 (Johns Hopkins Ion Channel Center, 2010).
The whole screen tested about 310,000 compounds, of which about 1,500 (0.48%) were called active.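 Rule for the calls: active = B-score above 5 SD of library B-scores, and initial fluorescence ratio not above library mean plus 5 SD; inactive = the rest.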 The list comes from a sample in which actives are over-represented; it also holds similar structures and randomly drawn compounds.

Target: Short transient receptor potential channel 4 (Mus musculus) (UniProt Q9QUQ5)
Sequence (Q9QUQ5 whole entry, looked up): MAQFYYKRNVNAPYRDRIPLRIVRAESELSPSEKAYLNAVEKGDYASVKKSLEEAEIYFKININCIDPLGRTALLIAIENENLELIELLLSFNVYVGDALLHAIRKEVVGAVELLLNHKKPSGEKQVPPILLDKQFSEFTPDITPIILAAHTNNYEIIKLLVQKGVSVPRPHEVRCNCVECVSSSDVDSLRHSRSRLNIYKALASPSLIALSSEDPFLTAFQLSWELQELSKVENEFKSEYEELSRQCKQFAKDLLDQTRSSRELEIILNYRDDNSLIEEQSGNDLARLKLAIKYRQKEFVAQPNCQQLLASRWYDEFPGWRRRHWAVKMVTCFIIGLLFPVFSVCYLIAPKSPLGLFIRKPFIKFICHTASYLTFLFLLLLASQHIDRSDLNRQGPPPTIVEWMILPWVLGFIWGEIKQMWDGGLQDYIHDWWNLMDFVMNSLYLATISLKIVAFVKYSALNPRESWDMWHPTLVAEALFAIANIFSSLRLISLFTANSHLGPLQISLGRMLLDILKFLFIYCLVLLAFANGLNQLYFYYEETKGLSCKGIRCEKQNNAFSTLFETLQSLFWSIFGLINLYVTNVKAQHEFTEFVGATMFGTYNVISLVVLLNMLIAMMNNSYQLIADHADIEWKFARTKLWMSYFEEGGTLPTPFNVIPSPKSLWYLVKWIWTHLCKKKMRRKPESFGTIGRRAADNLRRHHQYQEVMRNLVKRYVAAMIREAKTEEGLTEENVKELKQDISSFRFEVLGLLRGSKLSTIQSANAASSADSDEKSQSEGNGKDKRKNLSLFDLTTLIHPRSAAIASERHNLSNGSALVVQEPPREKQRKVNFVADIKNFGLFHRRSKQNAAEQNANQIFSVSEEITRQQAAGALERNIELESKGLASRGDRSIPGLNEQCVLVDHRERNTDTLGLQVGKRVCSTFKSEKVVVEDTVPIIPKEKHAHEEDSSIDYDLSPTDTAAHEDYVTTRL
Test: activators of mouse TRPC4 channel, primary screen, Fluo4 calcium, HEK293 TRPC4beta/mu-opioid cells (AID 2237);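 for B-score: positive B-score marks a calcium rise read as TRPC4 activation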
Conditions: Fluo4 calcium fluorescence, at 10 µM; hits give high values
Summary of the method: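 Assay system: HEK293 stable line with TRPC4beta plus mu-opioid receptor; schedule: 45 min room-temperature Fluo4 loading, 110 s read; technique: kinetic Fluo4 calcium fluorescence; evaluation: integrated baseline-normalised fluorescence ratio, converted to per-well B score; controls: buffer (low) and maximal DAMGO (high)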

B-score, active:
COc1ccc(C(=O)NNC(=S)NC(=O)c2ccccc2)cc1 180
O=C(NCCc1ccccn1)c1ccc(COc2ccccc2)o1 120
COc1cccc(CN2CCNC(=O)C2CC(=O)N(C)CCc2ccccn2)c1 (centres undefined) 132
O=C(CCCN=C1NS(=O)(=O)c2ccccc21)OCC(=O)c1ccc(F)c(F)c1 50
COc1ccc(CCN(C)CCN2C(=O)c3ccccc3C2=O)cc1OC 159
OCCNCCOc1ccc(Cl)c(Cl)c1 70
COC(=O)c1cc(N2CCNCC2)nc2ccccc12 87
CN(C)CCN(C(=O)C1CCCCC1)c1nc2cc3c(cc2s1)OCO3 66
Oc1c(Cl)cc(Cl)c(Cl)c1Cc1c(O)c(Cl)cc(Cl)c1Cl 53
COc1ccc(C(=O)NC(=S)NNC(=O)CCc2ccccc2)cc1 96
COc1ccc(C(CNCC(=O)Nc2ccccc2F)N(C)C)cc1 (centres undefined) 108
CCCCSc1[nH]c(=O)c(C(=O)OCC)cc1C#N 56
Cc1onc(-c2ccccc2)c1C(=O)NNC(=S)NC(=O)c1ccc(F)cc1 185

B-score, inactive:
O=c1[nH]c2ccccc2s1
CC(NC(=O)COC(=O)c1ccc(Cl)cc1O)c1ccc(F)cc1 (centres undefined)
C=CCN(C(=O)c1cc(C)cc(C)c1)C1(C(=O)Nc2ccccc2)CCN(C(C)C)CC1
COc1cccc(/C=N/NC(=O)C(=O)N2CCCC2)c1
Cn1c(CCNS(=O)(=O)c2ccc(F)cc2)nnc1SCc1cccnc1
N#CC1(NC(=O)COC(=O)CCN=C2NS(=O)(=O)c3ccccc32)CCCCC1
COc1ccc(C(=O)NNC(=S)NC(=O)c2ccccc2[N+](=O)[O-])cc1
COc1ccc(N2C(=O)NC(NS(=O)(=O)c3ccc(Cl)cc3)(C(F)(F)F)C2=O)cc1 (centres undefined)
COc1ccc(C(=O)C2CCCN(Cc3cccn3-c3ccccn3)C2)c(C)c1 (centres undefined)
Cc1ccc(S(=O)(=O)N(Cc2cc3ccccc3[nH]c2=O)CC2CCCO2)cc1 (centres undefined)
CCCc1ccc(OCC(O)CN2CCN(CCO)CC2)cc1 (centres undefined)
COc1ccc(C(CNC(=O)c2ccc(S(=O)(=O)Nc3ccccc3F)cc2)N(C)C)cc1 (centres undefined)
CCc1ccccc1NC(=O)c1cc(-c2ccc3c(c2)OCO3)on1
CCN1C(=O)C(C(=O)NC(C)c2ccccc2)C2CC1(C)Oc1ccccc12 (centres undefined)
O=S1(=O)CC/C(=N\Nc2ccc(F)cc2)c2ccsc21
CC(C)N(Cc1ccccc1)C(=O)COC(=O)c1cnccn1
CNc1[nH]ncc1[N+](=O)[O-]
CN(C)CCCN(C(=O)c1ccc(S(=O)(=O)N2CCCCCC2)cc1)c1nc2ccc(Br)cc2s1
COc1ccc(C(=O)NC2CCN(C(=S)NCCc3ccccc3)CC2)cc1
O=C(NCc1ccccc1)C1=C[C@H](C2CC2)C[C@H](OCc2ccc(CO)cc2)O1
Cc1ccc(OCC(=O)NNC(=S)NCc2ccccc2)cc1
OCCC#Cc1ccc(CN2CCN(Cc3ccsc3)C(CCO)C2)cc1 (centres undefined)
O=C(NNC(=S)NCc1ccccc1)c1ccc(OC(F)F)cc1
Cc1cc(N2CCN(c3ccc(F)cc3)CC2)n2ncnc2n1
CN(Cc1ccco1)S(=O)(=O)c1nnc(NC(=O)c2ccccc2)s1
COc1ccc2c(c1)SC(C)CC2=O (centres undefined)
CN(CC(=O)Nc1ccccc1Cl)C(=O)COc1cccc2c1OC(C)(C)C2
O=C(Nc1ccc2sc3ccccc3c(=O)c2c1)c1ccccc1Cl
COc1ccc2nc(/N=C(\N)NC(=O)Nc3ccccc3)nc(C)c2c1
O=C(OCCN=C1NS(=O)(=O)c2ccccc21)c1cccc([N+](=O)[O-])c1
CN(CCc1cn[nH]c1)C(=O)CC1C(=O)NCCN1Cc1cccc(Oc2ccccc2)c1 (centres undefined)
O=C(COc1ccccc1Cl)N1CCCCCCC1
CN(C)CCNC(=O)Cc1ccc([N+](=O)[O-])cc1
CCC1(CC)Cc2ccccc2-c2nc(CCl)[nH]c(=O)c21
C=CCNC(=O)C12CC3CC(C1)CC(C(=O)NCC=C)(C3)C2
CO/N=C/c1cn(-c2ccc(Cl)cc2)nn1
CCOC(=O)c1ccccc1NC(=O)c1c(N)n(C)c(=O)[nH]c1=O
O=C(NNC(=S)NCc1ccco1)C(c1ccccc1)c1ccccc1
CCOC(=O)c1cnn(Cc2ccccc2Cl)c1N
Cc1cc(C)c2nc(N3CCC(C(=O)NCCN4CCOCC4)CC3)sc2c1
Cc1ccc(C(=O)NC23CC4CC(CC(C4)C2)C3)c(Cl)c1
OC(CNCc1ccc2c(c1)OCO2)COc1ccccc1 (centres undefined)
COc1cccc(NC(C)=[N+](C)CCNS(=O)(=O)c2ccc(Cl)cc2)c1
COc1cc(SC#N)ccc1N=Cc1c(C)[nH]n(-c2ccc(C)cc2)c1=O
COc1ccc(C(=O)NC(=S)NC2CCCCC2)cc1
C#CCOc1ccc(/C=C2/C(=O)ON=C2C)cc1OCC
OCCNCCCCOc1ccccc1F
CC(C)(C)S(=O)(=O)c1ccccc1-c1noc(-c2ccccc2)c1C(N)=O
C/C=C(\C)C(=O)NCCN1C2=NC[C@H](Cc3ccc(O)cc3)N2C[C@@H]1Cc1ccc(OC)cc1
Cc1ccc(OCC(=O)NCCCNC(=O)c2ccco2)cc1C
CCOc1c2ccc(C(=O)NC3CCCc4ccccc43)cc2nn1CC (centres undefined)
Cc1nc(CNS(=O)(=O)c2cccnc2)cs1
CC(=O)c1ccc(N2CCN(C(=O)CCc3ccccc3)CC2)cc1
CCOCCCNC(=O)C(=O)NCCCOCC
CCN(CC)c1ccc(NC(=O)C2CCC(CNc3c(N4CCCC4)c(=O)c3=O)CC2)c(C)c1 (centres undefined)
Cc1ccc(C(=O)NNC(=O)C(C)Oc2ccc3ccccc3c2)o1 (centres undefined)
